In ChEMBL document CHEMBL1165987, “Cyclic tripeptides from the halotolerant fungus Aspergillus sclerotiorum PT06-1” (2010):
Values after ≈ are worked out from the molar mass of the structure shown. Active and inactive are the calls of the source. No cut-off for these calls is given here.

Experiments:
[1] = system: HL-60; assay: Cytotoxicity against human HL60 cells after 72 hrs by MTT assay; format: functional, cell-based
[2] = system: Staphylococcus aureus; assay: Antimicrobial activity against Staphylococcus aureus after 24 hrs by agar dilution method; format: functional, organism-based
Summary of the method: (§1)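 Each organism was tested separately by agar dilution. The MIC was recorded as the read-out and given in µM.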

[3] = system: A549; assay: Cytotoxicity against human A549 cells after 24 hrs by SRB method; format: functional, cell-based
[4] = system: Candida albicans; assay: Antimicrobial activity against Candida albicans after 24 hrs by agar dilution method; format: functional; summary of the method: as §1
[5] = system: Escherichia coli; assay: Antimicrobial activity against Escherichia coli after 24 hrs by agar dilution method; format: functional, organism-based; summary of the method: as §1

In the case of C/C=C/C=C/C=C/C(=O)N[C@H]1CCCNC(=O)[C@H](C)NC(=O)[C@H](C(C)C)N(C)C1=O, the inhibition [1] is reported as “inactive”, the MIC [2] is reported as “inactive” and the inhibition [3] is reported as “inactive”. For the same molecule, the MIC [4] was 30 µM (≈ 12.6 µg/mL) and the MIC [5] was “inactive”.
For C/C=C/C=C/C=C/C(=O)N[C@H]1CCCNC(=O)[C@H](C)N(C)C(=O)[C@H](C(C)C)NC1=O [SCLEROTIOTIDE A], the inhibition [1] was “inactive”, the MIC [2] was “inactive” and the inhibition [3] was “inactive”. For the same molecule, the MIC [4] was 7.5 µM (≈ 3.14 µg/mL) and the MIC [5] was “inactive”.
C/C=C/C=C/C(=O)N[C@H]1CCCNC(=O)[C@H](C)N(C)C(=O)[C@H](C(C)C)N(C)C1=O [SCLEROTIOTIDE B] was tested, and the inhibition [1] was “inactive”, the MIC [2] was “inactive” and the inhibition [3] was “inactive”. The MIC [4] was 3.8 µM (≈ 1.54 µg/mL) and the MIC [5] was “inactive”.
CC(C)[C@H]1C(=O)N(C)[C@@H](C)C(=O)NCCC[C@H](NC(=O)/C=C/C=C/C=O)C(=O)N1C [SCLEROTIOTIDE F] was tested, and the inhibition [1] was “inactive”, the MIC [2] was “inactive” and the inhibition [3] was “inactive”. The MIC [4] was 30 µM (≈ 12.6 µg/mL) and the MIC [5] was “inactive”.
In the case of CC(C)[C@H]1C(=O)N(C)[C@@H](C)C(=O)NCCC[C@H](NC(=O)/C=C/C=C/[C@@H](O)[C@@H](C)O)C(=O)N1C [SCLEROTIOTIDE I], the inhibition [1] is reported as “inactive”, the MIC [2] is reported as “inactive” and the inhibition [3] is reported as “inactive”. For the same molecule, the MIC [4] was 6.7 µM (≈ 3.13 µg/mL) and the MIC [5] was “inactive”.
